Experimental data reported in ChEMBL document CHEMBL3259621, “Novel merosesquiterpene exerts a potent antitumor activity against breast cancer cells in vitro and in vivo” (Eur J Med Chem, 2014).
Calls of active or inactive are those of the source. No cut-off for these calls is given here.

Legend:
MCF7 [1] = assay: Induction of apoptosis in human MCF7 cells assessed as late apoptotic cells at 3 uM after 48 hrs by annexin V staining-based flow cytometry (reference value: 3.24 %); type: functional
MCF7 [2] = assay: Induction of apoptosis in human MCF7 cells assessed as apoptotic cells at 3 uM after 48 hrs by annexin V staining-based flow cytometry (reference value: 3.44 %); type: functional
MCF7 [3] = assay: Induction of apoptosis in human MCF7 cells assessed as reduction in total pRb protein expression at 2 uM after 16 hrs by Western blotting analysis relative to control; type: functional; design: scale not given: the % may be the effect or the level left
How it was run: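 MCF-7 seeded at 5 × 10⁴ cells/cm², exposed after 24 h to 2 µM for 0, 4, 8, 16 and 24 h. Lysed in SDS sample buffer, run on 12% acrylamide gels, transferred to nitrocellulose and blocked with 5% milk. Primary antibodies overnight at 4 °C (total or phospho-pRb, β-actin), secondary 1 h at room temperature, ECL chemiluminescence detection.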

[4] = target: Mitogen-activated protein kinase; ERK1/ERK2 (Homo sapiens) (UniProt P27361+P28482); assay: Increase of p44/42 MAPK phosphorylation in human MCF7 cells at 2 uM up to 4 hrs by Western blotting analysis relative to control; type: cell-based
Sequence of Mitogen-activated protein kinase; ERK1/ERK2 (Homo sapiens) (P27361 whole entry, looked up): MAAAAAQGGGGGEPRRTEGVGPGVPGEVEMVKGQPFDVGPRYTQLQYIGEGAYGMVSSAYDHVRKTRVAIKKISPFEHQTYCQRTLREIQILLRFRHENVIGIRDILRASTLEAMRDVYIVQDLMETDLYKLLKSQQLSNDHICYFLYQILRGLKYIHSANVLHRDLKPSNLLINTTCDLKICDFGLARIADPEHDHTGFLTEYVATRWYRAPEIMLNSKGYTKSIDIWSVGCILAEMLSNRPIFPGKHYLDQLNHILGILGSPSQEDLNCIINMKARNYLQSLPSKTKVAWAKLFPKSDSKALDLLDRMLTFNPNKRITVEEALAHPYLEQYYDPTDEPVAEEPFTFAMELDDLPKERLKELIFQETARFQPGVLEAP
Sequence of Mitogen-activated protein kinase; ERK1/ERK2 (Homo sapiens) (P28482 whole entry, looked up): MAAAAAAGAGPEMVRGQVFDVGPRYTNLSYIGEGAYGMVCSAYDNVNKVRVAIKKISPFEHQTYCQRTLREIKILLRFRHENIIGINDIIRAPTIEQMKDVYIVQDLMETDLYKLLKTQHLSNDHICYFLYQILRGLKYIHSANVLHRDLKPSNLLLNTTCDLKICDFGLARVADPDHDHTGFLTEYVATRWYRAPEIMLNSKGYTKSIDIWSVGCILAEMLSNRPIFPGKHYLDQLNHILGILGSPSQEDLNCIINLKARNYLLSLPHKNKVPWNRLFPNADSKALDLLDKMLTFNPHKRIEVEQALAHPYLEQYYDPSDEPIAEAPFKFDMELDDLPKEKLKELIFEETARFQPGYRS
How it was run: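 MCF-7 seeded at 5 × 10⁴/cm² and exposed at 24 h to 2 µM compound for 0, 4, 8, 16 and 24 h. Lysates separated on 12% SDS gels, transferred to nitrocellulose, blocked in 5% milk. Primary antibodies applied overnight at 4 °C, then secondary 1 h at room temperature. Detection by ECL chemiluminescence with β-actin as loading reference.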

MCF7 [5] = assay: Cytotoxicity against human MCF7 cells after 3 days by SRB assay; type: functional, cell-based; conditions: MCF7, 72 h
How it was run: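 Cells seeded in quadruplicate at 5 × 10³ cells/cm². Compound added at 24 h over increasing concentrations for 3 days. Cells fixed with cold 10% TCA, stained with 0.4% sulforhodamine B in 1% acetic acid, dye solubilized in 10 mM Tris pH 10.5, OD read at 492 nm. IC50 taken by linear interpolation of the semi-log dose-response curve. DMSO below 0.1% final.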

MCF7 [6] = assay: Cytotoxicity against human MCF7 cells assessed as reduction in cell viability at 1 uM after 3 days by SRB assay relative to control; type: functional
How it was run: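 MCF-7 seeded at high density (5 × 10⁴/cm²) and treated at 24 h with compound for 3 days, with or without 20 mM NAC. Viable cells quantified by sulforhodamine B staining, OD 492 nm. Viability reduction expressed versus untreated controls.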

MCF7 [7] = assay: Cell cycle arrest in human MCF7 cells assessed as accumulation at G0-G1 phase at 2 uM after 24 hrs by propidium iodide/RNAse staining-based FACS analysis (reference value: 42.34 %); type: functional

C=C1CC[C@@H]2[C@](C)(CCC[C@]2(C)C(=O)OC)[C@H]1Cc1c(C)ccc2c1C(=O)C=CC2=O
Activity (MCF7 [1]): 9.5%
Activity (MCF7 [2]): 57.8%
Activity (MCF7 [3]): 90%
Activity [4]: Active
IC50 (MCF7 [5]): 350 nM
viability (MCF7 [6]): 90.21%
Activity (MCF7 [7]): 66.6%
